Assay results reported in ChEMBL document CHEMBL3804761, “Synthesis of a stable and orally bioavailable englerin analogue” (Bioorg Med Chem Lett, 2016).

Legend:
Format in all cases: functional
HT-29 = assay: Growth inhibition of human HT-29 cells assessed as cell growth at 10 uM incubated for 48 hrs by sulforhodamine B assay relative to control; conditions: HT-29, 48 h, read-out: Activity
Procedure, shortened: (§1)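 Run in the standard NCI 60-cell-line screen. Cells were exposed to drug for two days, and the read-out was sulforhodamine B staining. Compound was tested at a single final concentration of 10 µM in every line, and results are reported as growth percent.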

[1] = Growth inhibition of human SW620 cells assessed as cell growth at 10 uM incubated for 48 hrs by sulforhodamine B assay relative to control; conditions: SW-620, 48 h, read-out: Activity; procedure, shortened: as §1
M14 = assay: Growth inhibition of human M14 cells assessed as cell growth at 10 uM incubated for 48 hrs by sulforhodamine B assay relative to control; conditions: M14, 48 h, read-out: Activity; procedure, shortened: as §1
MDA-MB-435 = assay: Growth inhibition of human MDA-MB-435 cells assessed as cell growth at 10 uM incubated for 48 hrs by sulforhodamine B assay relative to control; conditions: MDA-MB-435, 48 h, read-out: Activity; procedure, shortened: as §1
SK-MEL-2 = assay: Growth inhibition of human SK-MEL-2 cells assessed as cell growth at 10 uM incubated for 48 hrs by sulforhodamine B assay relative to control; conditions: SK-MEL-2, 48 h, read-out: Activity; procedure, shortened: as §1
SK-MEL-5 = assay: Growth inhibition of human SK-MEL-5 cells assessed as cell growth at 10 uM incubated for 48 hrs by sulforhodamine B assay relative to control; conditions: SK-MEL-5, 48 h, read-out: Activity; procedure, shortened: as §1
[2] = Growth inhibition of human UACC62 cells assessed as cell growth at 10 uM incubated for 48 hrs by sulforhodamine B assay relative to control; conditions: UACC-62, 48 h, read-out: Activity
Procedure, shortened: (§2)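 NCI 60-cell line standard protocol, one-dose screen: single final concentration 10 µM, 2-day drug exposure, sulforhodamine B (SRB) endpoint; read-out is growth percent relative to untreated control.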

[3] = Growth inhibition of human OVCAR8 cells assessed as cell growth at 10 uM incubated for 48 hrs by sulforhodamine B assay relative to control; conditions: OVCAR-8, 48 h, read-out: Activity; procedure, shortened: as §1
NCI/ADR-RES = assay: Growth inhibition of human NCI/ADR-RES cells assessed as cell growth at 10 uM incubated for 48 hrs by sulforhodamine B assay relative to control; conditions: read-out: Activity; procedure, shortened: as §1
[4] = Growth inhibition of human Caki1 cells assessed as cell growth at 10 uM incubated for 48 hrs by sulforhodamine B assay relative to control; conditions: CAKI-1, 48 h, read-out: Activity; procedure, shortened: as §1
[5] = Growth inhibition of human TK10 cells assessed as cell growth at 10 uM incubated for 48 hrs by sulforhodamine B assay relative to control; conditions: TK-10, 48 h, read-out: Activity; procedure, shortened: as §2
MCF7 = assay: Growth inhibition of human MCF7 cells assessed as cell growth at 10 uM incubated for 48 hrs by sulforhodamine B assay relative to control; conditions: MCF7, 48 h, read-out: Activity; procedure, shortened: as §1
[6] = Growth inhibition of human MOLT4 cells assessed as cell growth at 10 uM incubated for 48 hrs by sulforhodamine B assay relative to control; conditions: MOLT-4, 48 h, read-out: Activity; procedure, shortened: as §1
A549 [7] = assay: Growth inhibition of human A549/ATCC cells assessed as cell growth at 10 uM incubated for 48 hrs by sulforhodamine B assay relative to control; conditions: A549, 48 h, read-out: Activity; procedure, shortened: as §1
NCI-H226 [8] = assay: Growth inhibition of human NCI-H226 cells assessed as cell growth at 10 uM incubated for 48 hrs by sulforhodamine B assay relative to control; conditions: NCI-H226, 48 h, read-out: Activity; procedure, shortened: as §1
[9] = Growth inhibition of human COLO205 cells assessed as cell growth at 10 uM incubated for 48 hrs by sulforhodamine B assay relative to control; conditions: COLO 205, 48 h, read-out: Activity; procedure, shortened: as §1
[10] = Growth inhibition of human HCT116 cells assessed as cell growth at 10 uM incubated for 48 hrs by sulforhodamine B assay relative to control; conditions: HCT-116, 48 h, read-out: Activity; procedure, shortened: as §1
MDA-MB-468 = assay: Growth inhibition of human MDA-MB-468 cells assessed as cell growth at 10 uM incubated for 48 hrs by sulforhodamine B assay relative to control; conditions: MDA-MB-468, 48 h, read-out: Activity; procedure, shortened: as §1
A549 [11] = assay: Growth inhibition of human A549/ATCC cells incubated for 48 hrs by sulforhodamine B assay; conditions: A549, 48 h
Procedure, shortened: (§3)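 NCI 60-cell-line panel, standard protocol. Cells exposed to compound for two days, growth read by sulforhodamine B staining. Tested at five 10-fold dilutions, top concentration 100 µM, to give dose-response curves.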

NCI-H226 [12] = assay: Growth inhibition of human NCI-H226 cells incubated for 48 hrs by sulforhodamine B assay; conditions: NCI-H226, 48 h; procedure, shortened: as §3
NCI-H460 = assay: Growth inhibition of human NCI-H460 cells incubated for 48 hrs by sulforhodamine B assay; conditions: NCI-H460, 48 h; procedure, shortened: as §3
NCI-H522 = assay: Growth inhibition of human NCI-H522 cells incubated for 48 hrs by sulforhodamine B assay; conditions: NCI-H522, 48 h; procedure, shortened: as §3
KM12 = assay: Growth inhibition of human KM12 cells incubated for 48 hrs by sulforhodamine B assay; conditions: KM12, 48 h; procedure, shortened: as §3
[13] = Growth inhibition of human SW620 cells incubated for 48 hrs by sulforhodamine B assay; conditions: SW-620, 48 h
Procedure, shortened: (§4)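 Tested in the standard NCI 60-cell-line protocol with two-day drug exposure and a sulforhodamine B endpoint. Compounds were first screened at a single final concentration of 10 µM, reported as growth percent. They were then run as five 10-fold dilutions starting from a high concentration of 100 µM to give dose-response curves.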

[14] = Growth inhibition of human SF268 cells incubated for 48 hrs by sulforhodamine B assay; conditions: SF-268, 48 h; procedure, shortened: as §3
[15] = Growth inhibition of human SF539 cells incubated for 48 hrs by sulforhodamine B assay; conditions: SF-539, 48 h; procedure, shortened: as §3
U-251 = assay: Growth inhibition of human U251 cells incubated for 48 hrs by sulforhodamine B assay; conditions: U-251, 48 h; procedure, shortened: as §4
[16] = Growth inhibition of human OVCAR8 cells incubated for 48 hrs by sulforhodamine B assay; conditions: OVCAR-8, 48 h; procedure, shortened: as §3
MDA-MB-231 = assay: Growth inhibition of human MDA-MB-231 cells incubated for 48 hrs by sulforhodamine B assay; conditions: MDA-MB-231, 48 h; procedure, shortened: as §3
[17] = read-out: pLC50 (the source's name) (converted)

CC(C)[C@@]12C[C@@H](NC(=O)CF)[C@@](C)(O1)[C@@H]1CC[C@@H](C)[C@H]1[C@@H]2OC(=O)/C=C/c1ccccc1 showed a growth at 10 µM (HT-29) of 109%, a growth at 10 µM [1] of 101% and a growth at 10 µM (M14) of 96.7%. For the same compound, the growth at 10 µM (MDA-MB-435) was 106%, the growth at 10 µM (SK-MEL-2) was 117% and the growth at 10 µM (SK-MEL-5) was 110%. For the same compound, the growth at 10 µM [2] was 99.6%, the growth at 10 µM [3] was 107% and the growth at 10 µM (NCI/ADR-RES) was 98.5%. The growth at 10 µM [4] was 80.9%, the growth at 10 µM [5] was 104% and the growth at 10 µM (MCF7) was 106%. For the same compound, the growth at 10 µM [6] was 96.5%, the growth at 10 µM (A549 [7]) was 94.4% and the growth at 10 µM (NCI-H226 [8]) was 84.5%. The growth at 10 µM [9] was 103% and the growth at 10 µM [10] was 87.4%.

In the case of CC(C)[C@@]12C[C@@H](NC(=O)CO)[C@@](C)(O1)[C@@H]1CC[C@@H](C)[C@H]1[C@@H]2OC(=O)/C=C/C1CCCCC1, the growth at 10 µM (HT-29) is reported as 97.4%, the growth at 10 µM [1] is reported as 102% and the growth at 10 µM (M14) is reported as 104%. For the same compound, the growth at 10 µM (MDA-MB-435) was 102%, the growth at 10 µM (SK-MEL-2) was 99.2% and the growth at 10 µM (SK-MEL-5) was 99.3%. The growth at 10 µM [2] was 101%, the growth at 10 µM [3] was 107% and the growth at 10 µM (NCI/ADR-RES) was 94.8%. The growth at 10 µM [4] was 88.7%, the growth at 10 µM [5] was 94.1% and the growth at 10 µM (MCF7) was 94%. It also gave a growth at 10 µM (MDA-MB-468) of 97.5%, a GI50 (A549 [11]) of over 44.7 µM and an LC50 (A549 [11]) of over 44.7 µM. For the same compound, the TGI (A549 [11]; read-out: pTGI (converted)) was over 44.7 µM, the GI50 (NCI-H226 [12]) was over 44.7 µM and the LC50 (NCI-H226 [12]) was over 44.7 µM. It also gave a TGI (NCI-H226 [12]; read-out: pTGI (converted)) of over 44.7 µM, a GI50 (NCI-H460) of over 44.7 µM and a CC50 (NCI-H460; [17]) of over 44.7 µM. It also gave a TGI (NCI-H460; read-out: pTGI (converted)) of over 44.7 µM, a GI50 (NCI-H522) of over 44.7 µM and an LC50 (NCI-H522) of over 44.7 µM. For the same compound, the TGI (NCI-H522; read-out: pTGI (converted)) was over 44.7 µM, the GI50 (KM12) was over 44.7 µM and the LC50 (KM12) was over 44.7 µM. It also gave a TGI (KM12; read-out: pTGI (converted)) of over 44.7 µM, a GI50 [13] of over 44.7 µM and an LC50 (50% lethal concentration) [13] of over 44.7 µM. For the same compound, the TGI ([13]; read-out: pTGI (converted)) was over 44.7 µM, the GI50 [14] was over 44.7 µM and the LC50 (lethal concentration, 50% net cell kill) [14] was over 44.7 µM. The TGI ([14]; read-out: pTGI (converted)) was over 44.7 µM, the GI50 [15] was over 44.7 µM and the LC50 [15] was over 44.7 µM. It also gave a TGI ([15]; read-out: pTGI (converted)) of over 44.7 µM, a GI50 (U-251) of over 44.7 µM and an LC50 (concentration giving 50% net cell kill) (U-251) of over 44.7 µM. The TGI (U-251; read-out: pTGI (converted)) was over 44.7 µM, the GI50 [16] was 28.2 µM and the LC50 (concentration killing 50% of cells) [16] was over 44.7 µM. For the same compound, the TGI ([16]; read-out: pTGI (converted)) was over 44.7 µM, the GI50 (MDA-MB-231) was over 44.7 µM and the CC50 (MDA-MB-231; [17]) was over 44.7 µM. The TGI (MDA-MB-231; read-out: pTGI (converted)) was over 44.7 µM, the growth at 10 µM [6] was 98% and the growth at 10 µM (A549 [7]) was 92%. For the same compound, the growth at 10 µM (NCI-H226 [8]) was 96.2%, the growth at 10 µM [9] was 113% and the growth at 10 µM [10] was 103%.
